Laboratory results taken from ChEMBL document CHEMBL4152256, “Structure-activity relationship of new antimalarial 1-aryl-3-susbtituted propanol derivatives: Synthesis, preliminary toxicity profiling, parasite life cycle stage studies, target exploration, and targeted delivery” (Eur J Med Chem, 2018).

Legend:
[1] = Genotoxicity in Salmonella typhimurium TA1535 harboring pSK1002 assessed as umu gene induction at 0.0005 mg/ml in presence of Sprague-Dawley rat liver S9 fraction after by SOS/umu assay relative to control; format: toxicity, organism-based; settings: salmonella enterica subsp. enterica serovar typhimurium, read-out: FC
Plasmodium falciparum [2] = test: (§1) Ratio of IC50 for antiplasmodial activity against Plasmodium falciparum 3D7 late stage forms infected in immunoliposome encapsulated compound pre-loaded human RBC by [3H]-hypoxanthine incorporation assay to IC50 for antiplasmodial activity against Plasmodium falciparum 3D7 late stage forms infected in human non-washed human RBC containing full drug dosages by [3H]-hypoxanthine incorporation assay; format: functional
Plasmodium falciparum [3] = test: Ratio of IC50 for antiplasmodial activity against chloroquine-sensitive Plasmodium falciparum 3D7 ring forms infected in human RBC incubated for 15 mins followed by compound removal and further incubation for 48 hrs by [3H]-hypoxanthine incorporation assay to IC50 for antiplasmodial activity against chloroquine-sensitive Plasmodium falciparum 3D7 ring forms infected in human RBC using compound …; format: functional
[4] = Drug encapsulation in liposomes assessed as encapsulation efficiency in citrate/phosphate buffered measured after buffer exchange with PBS by UV/Vis spectroscopy relative to untreated control; format: physicochemical; settings: artificial membrane
Outline: (§2)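 Compound loaded into DSPC:cholesterol:DSPE-PEG2000-Mal:DOPE-Rho (84.5:10:5:0.5) liposomes using a citrate (pH 4.0)/PBS pH gradient. Drug measured by UV/vis after SDS disruption at each step: citrate liposomes, after buffer exchange to PBS (chloroquine added to preformed liposomes here), and after ultracentrifugation. Encapsulation efficiency = % of drug that is encapsulated out of total drug in the sample.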

Plasmodium falciparum [5] = test: Antiplasmodial activity against Plasmodium falciparum 3D7 late stage forms infected in immunoliposome encapsulated compound pre-loaded human RBC by [3H]-hypoxanthine incorporation assay; format: functional, organism-based; settings: 3D7, Erythrocyte
[6] = Drug encapsulation in liposomes assessed as encapsulation efficiency in citrate/phosphate buffered measured after ultracentrifugation by UV/Vis spectroscopy relative to untreated control; format: physicochemical; settings: artificial membrane; outline: as §2
Plasmodium falciparum [7] = test: as §1, with “3D7 ring” for “3D7 late”; format: functional
Plasmodium falciparum [8] = test: Antiplasmodial activity against chloroquine-sensitive Plasmodium falciparum 3D7 late forms infected in human RBC using compound encapsulated in to immunoliposome targeted to GPA incubated for 15 mins followed by compound removal and further incubation for 48 hrs by [3H]-hypoxanthine incorporation assay; format: functional, organism-based; settings: 3D7, Erythrocyte
[9] = Drug internalization in liposomes assessed as zeta potential at 500 uM in presence of pH 4 citrate buffer solution (reference value: -2.73 mV); format: physicochemical; settings: artificial membrane, pH 4, 500 µM
Outline: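 Zeta potential of liposomes loaded with compound (500 µM drug per 10 mM lipid), measured in the pH 4.0 citrate hydration buffer and again after buffer exchange to PBS pH 7.4; drug-free liposomes of the same lipid composition served as reference.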

Plasmodium falciparum [10] = test: Antiplasmodial activity against Plasmodium falciparum 3D7 ring stage forms infected in immunoliposome encapsulated compound pre-loaded human RBC by [3H]-hypoxanthine incorporation assay; format: functional, organism-based; settings: 3D7, Erythrocyte

Work on `OC(CCN1CCN(C(c2ccccc2)c2ccccc2)CC1)c1ccc(F)c(F)c1` (stereo not given) yielded a fold induction at 0.0005 mg/ml [1] of 1.
For `N#Cc1ccc(N2CCC(NCCC(O)c3ccc(F)c4ccccc34)CC2)c(C(F)(F)F)c1` (stereo in doubt; 72), the “Ratio IC50” value (Plasmodium falciparum [2]) was 1.5, the “Ratio IC50” value (Plasmodium falciparum [3]) was 5.9 and the Activity [4] was 77.2%. The IC50 (Plasmodium falciparum [5]) was 443 nM, the Activity [6] was 101.4% and the “Ratio IC50” value (Plasmodium falciparum [7]) was 2.8. It also gave an IC50 (Plasmodium falciparum [8]) of 175 nM, an Activity [9] of 8.54 mV and an IC50 (Plasmodium falciparum [10]) of 514 nM.
